≈ marks a conversion by molar mass, not a printed value.
What was measured:
Assay type in all cases: functional
Enterococcus faecium [1] = test: Antibacterial activity against Enterococcus faecium by CLSI M100-S17 method
[2] = system: Staphylococcus epidermidis; test: Antibacterial activity against methicillin-susceptible Staphylococcus epidermidis assessed as susceptible isolates by CLSI M100-S17 method
Streptococcus agalactiae = test: Antibacterial activity against Streptococcus agalactiae by CLSI M100-S17 method
[3] = system: Staphylococcus epidermidis; test: Antibacterial activity against methicillin-resistant Staphylococcus epidermidis assessed as intermediate isolates by CLSI M100-S17 method
Staphylococcus aureus [4] = test: Antibacterial activity against methicillin-susceptible Staphylococcus aureus by CLSI M100-S17 method
Staphylococcus aureus [5] = test: Antibacterial activity against methicillin-resistant Staphylococcus aureus assessed as susceptible isolates by CLSI M100-S17 method
Enterococcus faecium [6] = test: Antibacterial activity against Enterococcus faecium assessed as susceptible isolates by CLSI M100-S17 method
[7] = system: Staphylococcus epidermidis; test: Antibacterial activity against methicillin-resistant Staphylococcus epidermidis by CLSI M100-S17 method
Streptococcus pyogenes [8] = test: Antibacterial activity against Streptococcus pyogenes by CLSI M100-S17 method
[9] = system: Staphylococcus epidermidis; test: Antibacterial activity against methicillin-susceptible Staphylococcus epidermidis by CLSI M100-S17 method
Staphylococcus aureus [10] = test: Antibacterial activity against methicillin-susceptible Staphylococcus aureus assessed as resistant isolates by CLSI M100-S17 method
Streptococcus pneumoniae [11] = test: Antibacterial activity against Streptococcus pneumoniae by CLSI M100-S17 method
Staphylococcus aureus [12] = test: Antibacterial activity against methicillin-resistant Staphylococcus aureus by CLSI M100-S17 method
[13] = system: Staphylococcus epidermidis; test: Antibacterial activity against methicillin-resistant Staphylococcus epidermidis assessed as susceptible isolates by CLSI M100-S17 method
Staphylococcus aureus [14] = test: Antibacterial activity against methicillin-resistant Staphylococcus aureus assessed as resistant isolates by CLSI M100-S17 method
Streptococcus pneumoniae [15] = test: Antibacterial activity against Streptococcus pneumoniae assessed as susceptible isolates by CLSI M100-S17 method
Procedure, shortened: (§1)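 CLSI broth microdilution on clinical isolates, using frozen in-house-prepared panels of test and comparator agents. MICs were read after 20 to 24 h incubation at 35°C in ambient air. Susceptible/intermediate categories were assigned by CLSI M100-S17 guidelines.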

Staphylococcus aureus [16] = test: Antibacterial activity against methicillin-resistant Staphylococcus aureus assessed as intermediate isolates by CLSI M100-S17 method
Enterococcus faecalis [17] = test: Antibacterial activity against Enterococcus faecalis assessed as resistant isolates by CLSI M100-S17 method
[18] = system: Staphylococcus epidermidis; test: Antibacterial activity against methicillin-resistant Staphylococcus epidermidis assessed as resistant isolates by CLSI M100-S17 method
Enterococcus faecalis [19] = test: Antibacterial activity against Enterococcus faecalis by CLSI M100-S17 method
Streptococcus pyogenes [20] = test: Antibacterial activity against Streptococcus pyogenes assessed as susceptible isolates by CLSI M100-S17 method; procedure, shortened: as §1
Enterococcus faecium [21] = test: Antibacterial activity against Enterococcus faecium assessed as intermediate isolates by CLSI M100-S17 method
[22] = system: Staphylococcus epidermidis; test: Antibacterial activity against methicillin-susceptible Staphylococcus epidermidis assessed as resistant isolates by CLSI M100-S17 method
[23] = system: Staphylococcus epidermidis; test: Antibacterial activity against methicillin-susceptible Staphylococcus epidermidis assessed as intermediate isolates by CLSI M100-S17 method
Enterococcus faecalis [24] = test: Antibacterial activity against Enterococcus faecalis assessed as susceptible isolates by CLSI M100-S17 method
Staphylococcus aureus [25] = test: Antibacterial activity against methicillin-susceptible Staphylococcus aureus assessed as susceptible isolates by CLSI M100-S17 method
Staphylococcus aureus [26] = test: Antibacterial activity against methicillin-susceptible Staphylococcus aureus assessed as intermediate isolates by CLSI M100-S17 method
Enterococcus faecalis [27] = test: Antibacterial activity against Enterococcus faecalis assessed as intermediate isolates by CLSI M100-S17 method
Serratia marcescens [28] = test: Antibacterial activity against Serratia marcescens by CLSI M100-S17 method
Escherichia coli [29] = test: Antibacterial activity against Escherichia coli by CLSI M100-S17 method
Acinetobacter baumannii [30] = test: Antibacterial activity against Acinetobacter baumannii assessed as susceptible isolates by CLSI M100-S17 method
Pseudomonas aeruginosa [31] = test: Antibacterial activity against Pseudomonas aeruginosa by CLSI M100-S17 method
Klebsiella pneumoniae [32] = test: Antibacterial activity against Klebsiella pneumoniae assessed as intermediate isolates by CLSI M100-S17 method
Klebsiella oxytoca [33] = test: Antibacterial activity against Klebsiella oxytoca assessed as susceptible isolates by CLSI M100-S17 method
Serratia marcescens [34] = test: Antibacterial activity against Serratia marcescens assessed as intermediate isolates by CLSI M100-S17 method
Proteus mirabilis [35] = test: Antibacterial activity against Proteus mirabilis by CLSI M100-S17 method
[36] = system: Stenotrophomonas maltophilia; test: Antibacterial activity against Stenotrophomonas maltophilia by CLSI M100-S17 method
Enterobacter cloacae [37] = test: Antibacterial activity against Enterobacter cloacae assessed as resistant isolates by CLSI M100-S17 method
Acinetobacter baumannii [38] = test: Antibacterial activity against Acinetobacter baumannii by CLSI M100-S17 method
Proteus mirabilis [39] = test: Antibacterial activity against Proteus mirabilis assessed as susceptible isolates by CLSI M100-S17 method
Proteus mirabilis [40] = test: Antibacterial activity against Proteus mirabilis assessed as resistant isolates by CLSI M100-S17 method
Klebsiella oxytoca [41] = test: Antibacterial activity against Klebsiella oxytoca assessed as resistant isolates by CLSI M100-S17 method
Klebsiella pneumoniae [42] = test: Antibacterial activity against Klebsiella pneumoniae assessed as susceptible isolates by CLSI M100-S17 method
Escherichia coli [43] = test: Antibacterial activity against Escherichia coli assessed as intermediate isolates by CLSI M100-S17 method
Serratia marcescens [44] = test: Antibacterial activity against Serratia marcescens assessed as resistant isolates by CLSI M100-S17 method
Pseudomonas aeruginosa [45] = test: Antibacterial activity against Pseudomonas aeruginosa assessed as susceptible isolates by CLSI M100-S17 method
Pseudomonas aeruginosa [46] = test: Antibacterial activity against Pseudomonas aeruginosa assessed as intermediate isolates by CLSI M100-S17 method
Acinetobacter baumannii [47] = test: Antibacterial activity against Acinetobacter baumannii assessed as intermediate isolates by CLSI M100-S17 method
Enterobacter cloacae [48] = test: Antibacterial activity against Enterobacter cloacae assessed as intermediate isolates by CLSI M100-S17 method
Enterobacter cloacae [49] = test: Antibacterial activity against Enterobacter cloacae assessed as susceptible isolates by CLSI M100-S17 method
Enterobacter cloacae [50] = test: Antibacterial activity against Enterobacter cloacae by CLSI M100-S17 method
Escherichia coli [51] = test: Antibacterial activity against Escherichia coli assessed as resistant isolates by CLSI M100-S17 method
Acinetobacter baumannii [52] = test: Antibacterial activity against Acinetobacter baumannii assessed as resistant isolates by CLSI M100-S17 method
Proteus mirabilis [53] = test: Antibacterial activity against Proteus mirabilis assessed as intermediate isolates by CLSI M100-S17 method
Pseudomonas aeruginosa [54] = test: Antibacterial activity against Pseudomonas aeruginosa assessed as resistant isolates by CLSI M100-S17 method
Klebsiella oxytoca [55] = test: Antibacterial activity against Klebsiella oxytoca assessed as intermediate isolates by CLSI M100-S17 method
Escherichia coli [56] = test: Antibacterial activity against Escherichia coli assessed as susceptible isolates by CLSI M100-S17 method
Klebsiella pneumoniae [57] = test: Antibacterial activity against Klebsiella pneumoniae assessed as resistant isolates by CLSI M100-S17 method
Streptococcus pneumoniae [58] = test: Antibacterial activity against Streptococcus pneumoniae assessed as intermediate isolates by CLSI M100-S17 method; procedure, shortened: as §1
Streptococcus pneumoniae [59] = test: Antibacterial activity against Streptococcus pneumoniae assessed as resistant isolates by CLSI M100-S17 method
Procedure, shortened: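 Clinical isolates were tested by CLSI broth microdilution in frozen, in-house-prepared 96-well panels of the test agent and comparator agents. MICs were read and classed as susceptible, intermediate or resistant using CLSI M100-S17 breakpoints. The value is the share of isolates in each category.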

## CN[C@H](CC(C)C)C(=O)N[C@H]1C(=O)N[C@@H](CC(N)=O)C(=O)N[C@H]2C(=O)N[C@H]3C(=O)N[C@H](C(=O)N[C@H](C(=O)O)c4cc(O)cc(O)c4-c4cc3ccc4O)[C@H](O)c3ccc(c(Cl)c3)Oc3cc2cc(c3O[C@@H]2O[C@H](CO)[C@@H](O)[C@H](O)[C@H]2O[C@H]2C[C@](C)(N)[C@H](O)[C@H](C)O2)Oc2ccc(cc2Cl)[C@H]1O [VANCOMYCIN]
Enterococcus faecium [1]
  MIC50: 0.5 µg/mL (≈ 0.345 µM)
  MIC90: > 32 µg/mL
[2]
  Activity: 100%
Streptococcus agalactiae
  MIC50: ≤ 0.25 µg/mL
  MIC90: 0.25 µg/mL (≈ 0.173 µM)
[3]
  Activity: 0%
Staphylococcus aureus [4]
  MIC50: 1 µg/mL (≈ 0.69 µM)
  MIC90: 1 µg/mL (≈ 0.69 µM)
Staphylococcus aureus [5]
  Activity: 100%
Enterococcus faecium [6]
  Activity: 87.9%
[7]
  MIC90: 2 µg/mL (≈ 1.38 µM)
Streptococcus pyogenes [8]
  MIC50: 0.5 µg/mL (≈ 0.345 µM)
  MIC90: 0.5 µg/mL (≈ 0.345 µM)
[9]
  MIC90: 2 µg/mL (≈ 1.38 µM)
Staphylococcus aureus [10]
  Activity: 0%
Streptococcus pneumoniae [11]
  MIC50: ≤ 0.25 µg/mL
  MIC90: 0.25 µg/mL (≈ 0.173 µM)
Staphylococcus aureus [12]
  MIC50: 1 µg/mL (≈ 0.69 µM)
  MIC90: 1 µg/mL (≈ 0.69 µM)
[13]
  Activity: 100%
Staphylococcus aureus [14]
  Activity: 0%
Streptococcus pneumoniae [15]
  Activity: 100%
Staphylococcus aureus [16]
  Activity: 0%
Enterococcus faecalis [17]
  Activity: 0%
[18]
  Activity: 0%
Enterococcus faecalis [19]
  MIC50: 1 µg/mL (≈ 0.69 µM)
  MIC90: 2 µg/mL (≈ 1.38 µM)
Streptococcus pyogenes [20]
  Activity: 100%
Enterococcus faecium [21]
  Activity: 0%
[22]
  Activity: 0%
[23]
  Activity: 0%
Enterococcus faecalis [24]
  Activity: 100%
Staphylococcus aureus [25]
  Activity: 100%
Staphylococcus aureus [26]
  Activity: 0%
Enterococcus faecalis [27]
  Activity: 0%

## GENTAMICIN
Serratia marcescens [28]
  MIC90: 1 µg/mL
[2]
  Activity: 58.3%
Escherichia coli [29]
  MIC90: 16 µg/mL
[3]
  Activity: 15%
Acinetobacter baumannii [30]
  Activity: 92%
Staphylococcus aureus [4]
  MIC90: 1 µg/mL
Pseudomonas aeruginosa [31]
  MIC50: 4 µg/mL
  MIC90: > 32 µg/mL
Klebsiella pneumoniae [32]
  Activity: 0.4%
Staphylococcus aureus [5]
  Activity: 86.8%
Klebsiella oxytoca [33]
  Activity: 97%
Serratia marcescens [34]
  Activity: 3.7%
Proteus mirabilis [35]
  MIC50: 1 µg/mL
  MIC90: 2 µg/mL
[36]
  MIC50: 32 µg/mL
  MIC90: > 32 µg/mL
Enterobacter cloacae [37]
  Activity: 3.6%
[7]
  MIC50: 16 µg/mL
  MIC90: > 32 µg/mL
Acinetobacter baumannii [38]
  MIC90: 1 µg/mL
[9]
  MIC90: > 32 µg/mL
Proteus mirabilis [39]
  Activity: 95.8%
Staphylococcus aureus [10]
  Activity: 3.2%
Proteus mirabilis [40]
  Activity: 3.4%
Staphylococcus aureus [12]
  MIC90: > 32 µg/mL
[13]
  Activity: 30%
Klebsiella oxytoca [41]
  Activity: 1%
Staphylococcus aureus [14]
  Activity: 13.2%
Klebsiella pneumoniae [42]
  Activity: 96.7%
Staphylococcus aureus [16]
  Activity: 0%
[18]
  Activity: 55%
Escherichia coli [43]
  Activity: 0.5%
Serratia marcescens [44]
  Activity: 4.7%
Pseudomonas aeruginosa [45]
  Activity: 60.1%
Pseudomonas aeruginosa [46]
  Activity: 19%
[22]
  Activity: 31.5%
Acinetobacter baumannii [47]
  Activity: 0%
Enterobacter cloacae [48]
  Activity: 0%
[23]
  Activity: 10.2%
Enterobacter cloacae [49]
  Activity: 96.4%
Enterobacter cloacae [50]
  MIC90: 1 µg/mL
Escherichia coli [51]
  Activity: 10.6%
Staphylococcus aureus [25]
  Activity: 96.7%
Acinetobacter baumannii [52]
  Activity: 8%
Proteus mirabilis [53]
  Activity: 0.8%
Pseudomonas aeruginosa [54]
  Activity: 20.9%
Klebsiella oxytoca [55]
  Activity: 2%
Escherichia coli [56]
  Activity: 88.9%
Staphylococcus aureus [26]
  Activity: 0.1%
Klebsiella pneumoniae [57]
  Activity: 2.9%

## CO/N=C(\C(=O)N[C@@H]1C(=O)N2C(C(=O)O)=C(CSc3nc(=O)c(O)nn3C)CS[C@H]12)c1csc(N)n1 [CEFTRIAXONE]
Streptococcus pneumoniae [58]
  Activity: 0.2%
Streptococcus pneumoniae [11]
  MIC50: ≤ 0.06 µg/mL
  MIC90: 0.12 µg/mL (≈ 0.216 µM)
Streptococcus pneumoniae [15]
  Activity: 99.7%
Streptococcus pneumoniae [59]
  Activity: 0.1%

Source: ChEMBL document CHEMBL1649552 (2009)
